Data on 17 compounds can be found in ChEMBL document CHEMBL1811838, “Antimalarial activity of natural and synthetic prodiginines” (J Med Chem, 2011).

The structures appear in SMILES notation.

What is called IC50 is the midpoint of a concentration-inhibition curve.

In the first data set the test system is Plasmodium falciparum. Put plainly: Antimalarial activity Plasmodium falciparum D6 after 72 hrs by SYBR Green I based fluorescence assay. To be noted: D6, 72 h. In kind it is functional, organism-based. Summed up: (§1)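 P. falciparum (D6 pansensitive; Dd2 MDR) cultured under standard conditions and grown 72 h with varying compound concentrations, chloroquine positive control or no drug, each condition in quadruplicate. Growth measured by SYBR Green I fluorescence with minor modifications; IC50 = concentration inhibiting growth by 50%.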
`CCCCCCCCCCCc1ccc(/C=C2\N=C(c3cccs3)C=C2OC)[nH]1` registered an IC50 of 5940 nM.

The compound `CCCCCCCCc1cc[nH]c1/C=C1\N=C(c2ccc[nH]2)C=C1OC` displayed a half-maximal inhibitory concentration (IC50) of 4.6 nM.

As for `CCCCCCCCCCCc1ccc(/C=C2\N=C(c3ccco3)C=C2OC)[nH]1`, the half-maximal inhibitory concentration (IC50) was found to be 2920 nM.

Take `COC1=CC(c2cccs2)=N/C1=C\c1[nH]c(C)cc1C`: the IC50 is > 25000 nM.

With `CCCCCCCCCCCC1=N/C(=C\c2[nH]c(-c3ccccc3)cc2OC)C=C1`, the midpoint of inhibition, the IC50, lay at 10500 nM.

In turn, `CCCCCCc1cc[nH]c1/C=C1\N=C(c2ccc[nH]2)C=C1OC` gave a concentration for half-maximal inhibition (IC50) of 28 nM.

Consider `CCCCCCCCCCCCCCCCc1ccc(/C=C2\N=C(c3ccc[nH]3)C=C2OC)[nH]1`, for which the IC50 came out at 300 nM.

As to `COC1=CC(c2ccc[nH]2)=N/C1=C\c1[nH]ccc1CC(C)C`, half-maximal inhibition (IC50) required 460 nM.

`COC1=CC(c2ccc[nH]2)=N/C1=C\c1[nH]c(C)cc1C` showed an IC50 of 8900 nM.

In the case of `CCCCCCCc1cc(Cc2ccc(Cl)cc2)c(/C=C2\N=C(c3ccc[nH]3)C=C2OC)[nH]1`, it took 2.8 nM to reach half-maximal inhibition (IC50).

With `CCCCCCc1cc(Cc2ccc(Cl)cc2)c(/C=C2\N=C(c3ccc[nH]3)C=C2OC)[nH]1`, the IC50 worked out at 2 nM.

In turn, `CCCCCCc1ccc(/C=C2\N=C(c3ccc[nH]3)C=C2OC)[nH]1` returned an IC50 of 375 nM.

`CCCCCCCCCCCCCCCCc1cc[nH]c1/C=C1\N=C(c2ccc[nH]2)C=C1OC`: the IC50 is > 25000 nM.

`CCCCc1cc[nH]c1/C=C1\N=C(c2ccc[nH]2)C=C1OC` registered a 50% inhibitory concentration (IC50) of 80 nM.

For the compound `COC1=CC(c2ccco2)=N/C1=C\c1[nH]c(C)cc1C`, the half-maximal inhibitory concentration (IC50) was > 25000 nM.

In the case of `CCCCCCCc1cc(CCCCCC)c(/C=C2\N=C(c3ccc[nH]3)C=C2OC)[nH]1`, the IC50 amounted to 2.1 nM.

Compound `CCCCCCCCc1cc(Cc2ccc(F)cc2)c(/C=C2\N=C(c3ccc[nH]3)C=C2OC)[nH]1` yielded an IC50 of 1.3 nM.

In the next data set the test system is Plasmodium falciparum. Put plainly: Antimalarial activity multidrug-resistant Plasmodium falciparum Dd2 after 72 hrs by SYBR Green I based fluorescence assay. To be noted: Dd2, 72 h. The format is functional, organism-based. The gist of the method: as §1
`CCCCCCCCCCCc1ccc(/C=C2\N=C(c3cccs3)C=C2OC)[nH]1` had an IC50 of 7770 nM.

In the case of `CCCCCCCCc1cc[nH]c1/C=C1\N=C(c2ccc[nH]2)C=C1OC`, the concentration for half-maximal inhibition (IC50) came out at 1.8 nM.

Turning to `CCCCCCCCCCCc1ccc(/C=C2\N=C(c3ccco3)C=C2OC)[nH]1`, the concentration for half-maximal inhibition (IC50) came out at 3810 nM.

Turning to `COC1=CC(c2cccs2)=N/C1=C\c1[nH]c(C)cc1C`, the 50% inhibitory concentration (IC50) is > 25000 nM.

Regarding `CCCCCCCCCCCC1=N/C(=C\c2[nH]c(-c3ccccc3)cc2OC)C=C1`, half-maximal inhibition (IC50) was put at 15800 nM.

Turning to `CCCCCCc1cc[nH]c1/C=C1\N=C(c2ccc[nH]2)C=C1OC`, inhibition was half-maximal at 7 nM (IC50).

The compound `CCCCCCCCCCCCCCCCc1ccc(/C=C2\N=C(c3ccc[nH]3)C=C2OC)[nH]1` returned a half-maximal inhibitory concentration (IC50) of 400 nM.

`COC1=CC(c2ccc[nH]2)=N/C1=C\c1[nH]ccc1CC(C)C` returned a concentration for half-maximal inhibition (IC50) of 230 nM.

In the case of `COC1=CC(c2ccc[nH]2)=N/C1=C\c1[nH]c(C)cc1C`, the 50% inhibitory concentration (IC50) stood at 8130 nM.

In the case of `CCCCCCCc1cc(Cc2ccc(Cl)cc2)c(/C=C2\N=C(c3ccc[nH]3)C=C2OC)[nH]1`, the IC50 was found to be 2.2 nM.

In the case of `CCCCCCc1cc(Cc2ccc(Cl)cc2)c(/C=C2\N=C(c3ccc[nH]3)C=C2OC)[nH]1`, the IC50 came out at 1.8 nM.

For the compound `CCCCCCc1ccc(/C=C2\N=C(c3ccc[nH]3)C=C2OC)[nH]1`, 450 nM corresponded to half-maximal inhibition (IC50).

Turning to `CCCCCCCCCCCCCCCCc1cc[nH]c1/C=C1\N=C(c2ccc[nH]2)C=C1OC`, the IC50 is > 25000 nM.

For `CCCCc1cc[nH]c1/C=C1\N=C(c2ccc[nH]2)C=C1OC`, the half-maximal inhibitory concentration (IC50) was 18 nM.

For `COC1=CC(c2ccco2)=N/C1=C\c1[nH]c(C)cc1C`, the half-maximal inhibitory concentration (IC50) is > 25000 nM.

In turn, `CCCCCCCc1cc(CCCCCC)c(/C=C2\N=C(c3ccc[nH]3)C=C2OC)[nH]1` had a concentration for half-maximal inhibition (IC50) of 1.2 nM.

In the case of `CCCCCCCCc1cc(Cc2ccc(F)cc2)c(/C=C2\N=C(c3ccc[nH]3)C=C2OC)[nH]1`, half-maximal inhibition (IC50) required 1.2 nM.

Test system in another data set: not listed separately
Put plainly: Toxicity in C57BL/6J mouse splenic lymphocytes after 72 hrs by Alamar blue Assay. In kind it is cell-based. To be noted: splenic lymphocyte. The gist of the method: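 Splenic lymphocytes from C57BL/6J mice washed, then stimulated with 1 μg/mL concanavalin A in RPMI/10% FBS with 50 μM β-mercaptoethanol. Seeded at 2 × 10^5 cells/well with serially diluted compound for 72 h at 37 °C, 5% CO2. Resazurin added (final 10 μM) for another 24 h; fluorescence read at ex 560/em 590 nm.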
A general note: The colour change of resazurin is a common sign of viable cells or microbes.
In turn, `CCCCCCCCCCCc1ccc(/C=C2\N=C(c3cccs3)C=C2OC)[nH]1` registered a half-maximal inhibitory concentration (IC50) of 2120 nM.

As to `CCCCCCCCc1cc[nH]c1/C=C1\N=C(c2ccc[nH]2)C=C1OC`, the 50% inhibitory concentration (IC50) was < 125 nM.

`CCCCCCCCCCCc1ccc(/C=C2\N=C(c3ccco3)C=C2OC)[nH]1` had a half-inhibitory concentration (IC50) of 980 nM.

`COC1=CC(c2cccs2)=N/C1=C\c1[nH]c(C)cc1C` returned an IC50 of 3530 nM.

Regarding `CCCCCCCCCCCC1=N/C(=C\c2[nH]c(-c3ccccc3)cc2OC)C=C1`, the IC50 is 3580 nM.

`CCCCCCc1cc[nH]c1/C=C1\N=C(c2ccc[nH]2)C=C1OC`: the IC50 is < 125 nM.

As for `CCCCCCCCCCCCCCCCc1ccc(/C=C2\N=C(c3ccc[nH]3)C=C2OC)[nH]1`, the half-maximal inhibitory concentration (IC50) is < 125 nM.

Turning to `COC1=CC(c2ccc[nH]2)=N/C1=C\c1[nH]ccc1CC(C)C`, the IC50 is < 125 nM.

In the case of `COC1=CC(c2ccc[nH]2)=N/C1=C\c1[nH]c(C)cc1C`, the IC50 was < 125 nM.

As for `CCCCCCCc1cc(Cc2ccc(Cl)cc2)c(/C=C2\N=C(c3ccc[nH]3)C=C2OC)[nH]1`, the half-maximal inhibitory concentration (IC50) was < 125 nM.

With `CCCCCCc1cc(Cc2ccc(Cl)cc2)c(/C=C2\N=C(c3ccc[nH]3)C=C2OC)[nH]1`, the IC50 was < 125 nM.

On to `CCCCCCc1ccc(/C=C2\N=C(c3ccc[nH]3)C=C2OC)[nH]1`, for which the IC50 is < 125 nM.

In turn, `CCCCCCCCCCCCCCCCc1cc[nH]c1/C=C1\N=C(c2ccc[nH]2)C=C1OC` returned an IC50 of 3630 nM.

Turning to `CCCCc1cc[nH]c1/C=C1\N=C(c2ccc[nH]2)C=C1OC`, the half-inhibitory concentration (IC50) was < 125 nM.

For `COC1=CC(c2ccco2)=N/C1=C\c1[nH]c(C)cc1C`, the IC50 amounted to 3890 nM.

Take `CCCCCCCc1cc(CCCCCC)c(/C=C2\N=C(c3ccc[nH]3)C=C2OC)[nH]1`: the IC50 is < 125 nM.

In the case of `CCCCCCCCc1cc(Cc2ccc(F)cc2)c(/C=C2\N=C(c3ccc[nH]3)C=C2OC)[nH]1`, the concentration for half-maximal inhibition (IC50) was < 125 nM.

The test system of a further data set is Plasmodium yoelii. The experiment in a line: Antimalarial activity Plasmodium yoelii infected in CF-1 mouse assessed as reduction of parasitemia at 25 mg/kg, po qd for 3 days administered 24 hrs after infection measured after 24 hrs last dose relative to control. Set-up: scale not given: the % may be the effect or the level left.
Conditions: not given
In kind it is functional. The gist of the method: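 Female outbred CF-1 mice infected iv (tail vein) with 5 × 10^5 P. yoelii Kenya-infected erythrocytes. Groups of five given compound or vehicle alone by gavage in caprylic/capric triglyceride once daily for 3 days starting 24 h post-infection. One day after last dose, Giemsa-stained thin smears scored microscopically for % infected erythrocytes vs untreated controls. Group mean weight day 3 vs day 0. Smear-negative mice followed; parasite-free at 28 days counted cured.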
For the compound `CCCCCCc1cc(Cc2ccc(Cl)cc2)c(/C=C2\N=C(c3ccc[nH]3)C=C2OC)[nH]1`, the Activity is recorded as 100%.

Another data set has as its system Mus musculus. The experiment in a line: Toxicity in Plasmodium yoelii infected CF-1 mouse assessed as weight loss at 5 mg/kg, po qd for 3 days relative to control. To be noted: in vivo, 72 h. Also noted: dose 5 mg/kg, route oral. In kind it is organism-based. Summed up: (§2)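 Female outbred CF-1 mice were infected i.v. via the tail vein with 5 × 10^5 P. yoelii Kenya-infected erythrocytes, in groups of five. Compound or vehicle alone was given by gavage in caprylic/capric triglyceride once daily for 3 days, starting 24 h post-infection. One day after the last dose, Giemsa-stained thin smears were scored by microscopy for % parasitemia versus untreated controls. Group mean weight was recorded as day 3 versus day 0.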
Regarding `CCCCCCc1cc(Cc2ccc(Cl)cc2)c(/C=C2\N=C(c3ccc[nH]3)C=C2OC)[nH]1`, the Activity is recorded as 100.3%.

For a further data set, the system named is Mus musculus. Put plainly: Toxicity in Plasmodium yoelii infected CF-1 mouse assessed as weight loss at 25 mg/kg, po qd for 3 days relative to control. In kind it is organism-based. Set-up: dose 25 mg/kg, route oral. To be noted: in vivo, 72 h. Summed up:
as §2
`CCCCCCc1cc(Cc2ccc(Cl)cc2)c(/C=C2\N=C(c3ccc[nH]3)C=C2OC)[nH]1`: the Activity was 96%.

The next data set concerns Plasmodium yoelii. Put plainly: Antimalarial activity Plasmodium yoelii infected in CF-1 mouse assessed as reduction of parasitemia at 5 mg/kg, po qd for 3 days administered 24 hrs after infection measured after 24 hrs last dose relative to control. In kind it is functional. Also noted: scale not given: the % may be the effect or the level left.
Conditions: not given
The gist of the method: as §2
Turning to `CCCCCCc1cc(Cc2ccc(Cl)cc2)c(/C=C2\N=C(c3ccc[nH]3)C=C2OC)[nH]1`, the Activity is listed as 99%.
